Experimental data as given in ChEMBL document CHEMBL4400560, “Discovery and optimization of novel piperazines as potent inhibitors of fatty acid synthase (FASN)” (Bioorg Med Chem Lett, 2019).
Converted amounts (≈) assume the structure as drawn.

Columns and labels:
[1] = Stability in mouse liver microsomes assessed as compound remaining after 30 mins; assay type: ADME, Microsome; settings: read-out: Stability
How it was run: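 Mouse liver microsomes, 30-min incubation. Result expressed as percent of parent remaining.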

Fatty acid synthase [2] = target: T1, Fatty acid synthase (Homo sapiens, UniProt P49327); assay: Inhibition of full length recombinant human FASN using acetyl-CoA/malonyl-CoA as substrate preincubated for 60 mins followed by substrate addition and measured after 90 mins in presence of NADPH
How it was run: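 Full-length recombinant human FASN. CoA released is detected as a fluorescent conjugate with the coumarin maleimide CPM. IC50 is the mean of at least two separate runs.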

PC-3 = assay: Antiproliferative activity against human PC3 cells after 96 hrs by MTT assay; assay type: functional, cell-based; settings: PC-3, 96 h
How it was run: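 PC3 prostate cancer cells grown in medium with 10% lipid-reduced serum, a condition in which growth depends on de novo lipogenesis, in the presence of inhibitor. Antiproliferative IC50 reported as the mean of at least two separate runs.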

Fatty acid synthase [3] = target: T1, Fatty acid synthase; assay: Inhibition of FASN in human BT474 cells preincubated for 1 hr followed by [14C]-acetate addition and measured after 4 hrs by scintillation counting assay; assay type: cell-based
How it was run: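 BT474 breast cancer cells given 14C-acetate, which cellular FASN incorporates via acetyl-CoA into newly made radiolabeled palmitate. IC50 for blocking this incorporation is the mean of at least two separate runs.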

[4] = Kinetic solubility of compound at pH 7.4; assay type: physicochemical; settings: buffer, read-out: Kinetic_solubility
How it was run: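 Kinetic solubility measured at pH 7.4.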

[5] = Toxicity in Balb/c nude mouse at 5 mg/kg, po administered as single dose; assay type: organism-based; settings: in vivo
How it was run: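 Female Balb/c nude mice observed for acute toxicity after a single oral 5 mg/kg dose.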

[6] = Stability in mouse hepatocytes after 1 hr; assay type: ADME, cell-based, Hepatocyte; settings: read-out: Stability
[7] = Stability in mouse liver S9 fraction after 1 hr; assay type: ADME, subcellular; settings: read-out: Stability
[8] = AUC in mouse at mg/kg, po; assay type: ADME, organism-based; set-up: concentration or dose not given beside the values; settings: in vivo
How it was run: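 Mouse oral PK study at 5 mg/kg p.o., with plasma exposure taken as AUC0-8h.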

[9] = Intrinsic clearance in human liver microsomes; assay type: ADME, Microsome; settings: read-out: CLH
[10] = Intrinsic clearance in mouse liver microsomes; assay type: ADME, Microsome; settings: read-out: CLH
[11] = Toxicity in mouse assessed as drug tolerability administered as single dose; settings: in vivo
How it was run: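 Mice received a single oral (PO) dose of 5 mg/kg and were watched for acute toxicity to judge tolerability. Female Balb/c nude mice were used for the fluorobenzoxazole analogues. Tolerability was expressed as whether the single dose was tolerated or as a maximum tolerated dose.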

MV4-11 [12] = assay: Antiproliferative activity against human MV4-11 cells after 96 hrs by CellTiter-Glo reagent-based assay; assay type: functional, cell-based; settings: MV4-11, 96 h
How it was run: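 Antiproliferative activity measured in MV-411 cells. IC50 reported as the mean of at least two separate assay runs.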

[13] = Tmax in Balb/c nude mouse at 5 mg/kg, po; assay type: ADME, organism-based; settings: in vivo
How it was run: (§1)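 Female Balb/c nude mice (n=6) dosed orally at 5 mg/kg in PEG400/ethanol (9:1). Exposure measured over 8 h, giving Tmax, Cmax, AUC0-8h and %F.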

[14] = Cmax in Balb/c nude mouse at 5 mg/kg, po; assay type: ADME, organism-based; set-up: dose 5 mg/kg, route oral; settings: in vivo; how it was run: as §1
[15] = AUC (0 to 8 hrs) in Balb/c nude mouse at 5 mg/kg, po; assay type: ADME, organism-based; set-up: time < 8 hr, dose 5 mg/kg, route oral; settings: in vivo; how it was run: as §1
[16] = Oral bioavailability in Balb/c nude mouse at 5 mg/kg; assay type: ADME, organism-based; settings: in vivo; how it was run: as §1
[17] = Tmax in Sprague-Dawley rat at 5 mg/kg, po; assay type: ADME, organism-based; settings: in vivo
How it was run: (§2)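 Male Sprague-Dawley rats (n=3) given a single oral 5 mg/kg dose in PEG400/ethanol (9:1). Plasma followed over 24 h to give Tmax, Cmax, AUC0-24h and oral bioavailability (%F).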

[18] = Cmax in Sprague-Dawley rat at 5 mg/kg, po; assay type: ADME, organism-based; set-up: dose 5 mg/kg, route oral; settings: in vivo; how it was run: as §2
[19] = AUC (0 to 24 hrs) in Sprague-Dawley rat at 5 mg/kg, po; assay type: ADME, organism-based; set-up: dose 5 mg/kg, time < 24 hr, route oral; settings: in vivo; how it was run: as §2
[20] = Oral bioavailability in Sprague-Dawley rat at 5 mg/kg; assay type: ADME, organism-based; settings: in vivo; how it was run: as §2
Mus musculus = assay: In vivo inhibition of FASN in Harlan nude mouse xenografted with human MV411 cells assessed as increase in malonyl-CoA levels in tumors administered orally twice daily for 16 days and measured 4 hrs post last dose by LC-MS analysis; assay type: functional, organism-based
How it was run: (§3)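 Mice carrying subcutaneous MV-411 xenografts were randomized at […] tumor size into four groups (n=4). Groups received vehicle (PEG400/ethanol 9:1 v/v) or 5, 25 or 50 mg/kg twice daily. Tumors were taken 4 h after the last dose for malonyl-CoA measurement by LC-MS (one-way ANOVA vs vehicle). Tumor growth inhibition was assessed vs vehicle after 16 days.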

MV4-11 [21] = assay: Antitumor activity against human MV4-11 cells xenografted in Harlan nude mouse assessed as tumor growth inhibition at 25 mg/kg, po administered twice daily for 16 days and measured 4 hrs post last dose; assay type: functional; settings: MV4-11, po, read-out: TGI; how it was run: as §3
MV4-11 [22] = assay: Antitumor activity against human MV4-11 cells xenografted in Harlan nude mouse assessed as tumor growth inhibition at 50 mg/kg, po administered twice daily for 16 days and measured 4 hrs post last dose; assay type: functional; settings: MV4-11, po, read-out: TGI; how it was run: as §3
[23] = Inhibition of ketoreductase (unknown origin); set-up: species or system Homo sapiens
[24] = Inhibition of enoyl reductase (unknown origin); set-up: species or system Homo sapiens
[25] = Inhibition of dehydratase (unknown origin); set-up: species or system Homo sapiens
[26] = Inhibition of thioesterase (unknown origin); set-up: species or system Homo sapiens

T1 sequence (P49327 whole entry): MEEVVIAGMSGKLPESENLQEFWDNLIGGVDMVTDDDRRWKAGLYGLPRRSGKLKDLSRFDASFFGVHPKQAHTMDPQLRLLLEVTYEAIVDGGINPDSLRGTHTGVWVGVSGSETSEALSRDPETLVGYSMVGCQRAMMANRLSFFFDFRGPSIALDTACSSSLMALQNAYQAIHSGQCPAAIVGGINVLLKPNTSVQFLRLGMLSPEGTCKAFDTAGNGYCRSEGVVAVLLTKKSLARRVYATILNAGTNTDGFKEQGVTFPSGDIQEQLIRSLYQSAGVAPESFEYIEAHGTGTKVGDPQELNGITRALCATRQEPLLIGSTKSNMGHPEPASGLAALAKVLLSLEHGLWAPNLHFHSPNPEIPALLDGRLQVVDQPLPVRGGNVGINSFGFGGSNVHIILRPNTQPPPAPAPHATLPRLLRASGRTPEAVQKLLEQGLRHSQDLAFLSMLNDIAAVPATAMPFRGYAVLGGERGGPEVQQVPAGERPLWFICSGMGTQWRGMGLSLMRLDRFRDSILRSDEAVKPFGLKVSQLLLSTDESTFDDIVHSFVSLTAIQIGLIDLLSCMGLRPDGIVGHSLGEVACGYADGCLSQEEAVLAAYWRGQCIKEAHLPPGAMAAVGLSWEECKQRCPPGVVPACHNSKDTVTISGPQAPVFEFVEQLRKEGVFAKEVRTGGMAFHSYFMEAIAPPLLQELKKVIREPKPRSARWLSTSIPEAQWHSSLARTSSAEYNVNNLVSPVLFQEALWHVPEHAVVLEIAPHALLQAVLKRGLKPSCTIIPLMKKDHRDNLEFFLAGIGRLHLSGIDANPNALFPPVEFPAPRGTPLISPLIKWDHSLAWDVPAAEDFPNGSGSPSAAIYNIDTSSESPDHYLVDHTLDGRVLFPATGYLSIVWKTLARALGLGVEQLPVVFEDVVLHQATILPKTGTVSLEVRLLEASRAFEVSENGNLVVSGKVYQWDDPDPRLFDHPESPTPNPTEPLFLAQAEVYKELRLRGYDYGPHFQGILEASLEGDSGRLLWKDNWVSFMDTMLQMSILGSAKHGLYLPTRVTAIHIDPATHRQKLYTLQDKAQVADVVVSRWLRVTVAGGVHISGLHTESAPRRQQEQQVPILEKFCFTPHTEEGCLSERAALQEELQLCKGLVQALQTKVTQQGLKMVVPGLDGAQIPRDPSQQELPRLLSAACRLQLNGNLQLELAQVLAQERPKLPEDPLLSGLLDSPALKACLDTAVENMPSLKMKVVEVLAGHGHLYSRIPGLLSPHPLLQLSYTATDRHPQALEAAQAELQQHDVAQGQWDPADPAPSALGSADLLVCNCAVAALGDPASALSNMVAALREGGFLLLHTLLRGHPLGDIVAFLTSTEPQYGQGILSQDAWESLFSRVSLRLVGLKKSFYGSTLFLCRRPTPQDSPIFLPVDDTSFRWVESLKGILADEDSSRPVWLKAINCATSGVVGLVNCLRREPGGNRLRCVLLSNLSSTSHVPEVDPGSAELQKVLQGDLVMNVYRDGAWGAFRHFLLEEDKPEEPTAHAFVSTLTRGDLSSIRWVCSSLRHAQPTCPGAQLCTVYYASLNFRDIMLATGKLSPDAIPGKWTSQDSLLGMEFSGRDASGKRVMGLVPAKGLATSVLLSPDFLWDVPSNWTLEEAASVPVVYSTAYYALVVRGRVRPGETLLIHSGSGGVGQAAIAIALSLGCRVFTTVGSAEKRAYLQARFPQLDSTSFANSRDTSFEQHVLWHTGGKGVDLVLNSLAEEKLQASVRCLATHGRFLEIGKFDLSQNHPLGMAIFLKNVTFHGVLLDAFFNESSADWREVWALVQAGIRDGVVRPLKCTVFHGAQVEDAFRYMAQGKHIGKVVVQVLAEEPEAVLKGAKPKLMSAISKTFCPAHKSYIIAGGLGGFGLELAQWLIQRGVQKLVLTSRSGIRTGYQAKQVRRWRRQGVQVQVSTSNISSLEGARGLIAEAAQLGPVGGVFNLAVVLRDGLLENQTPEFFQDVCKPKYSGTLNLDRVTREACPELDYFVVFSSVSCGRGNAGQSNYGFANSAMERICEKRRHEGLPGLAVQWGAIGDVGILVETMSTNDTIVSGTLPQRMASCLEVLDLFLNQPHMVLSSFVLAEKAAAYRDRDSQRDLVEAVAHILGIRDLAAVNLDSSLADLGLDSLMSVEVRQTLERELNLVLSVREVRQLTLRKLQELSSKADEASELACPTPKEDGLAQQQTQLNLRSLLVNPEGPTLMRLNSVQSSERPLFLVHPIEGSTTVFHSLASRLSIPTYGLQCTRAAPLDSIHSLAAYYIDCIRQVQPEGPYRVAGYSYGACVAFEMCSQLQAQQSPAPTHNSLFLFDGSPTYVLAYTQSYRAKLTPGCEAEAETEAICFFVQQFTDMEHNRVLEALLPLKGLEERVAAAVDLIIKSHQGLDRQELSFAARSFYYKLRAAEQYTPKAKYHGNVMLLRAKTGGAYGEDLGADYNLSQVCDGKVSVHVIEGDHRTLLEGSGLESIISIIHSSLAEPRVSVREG

Row | Structure (SMILES) | remaining at 0.5 h [1] | IC50 (Fatty acid synthase [2]) | IC50 (PC-3) | IC50 (Fatty acid synthase [3]) | solubility kinetic [4] | also measured
1 | O=C(c1ccc(-c2ccc(Cl)cc2F)cc1)N1CCN(C(=O)C2(O)CC2)CC1 | 92% | 0.11 µM | 0.146 µM | 0.336 µM | 33 µM (≈ 13.3 µg/mL) | remaining at 1 h [6]: 84%; remaining at 1 h [7]: 70%; AUC [8]: 47.6 µM·h
2 | O=C(c1ccc(-c2ccc3cnccc3c2)cc1)N1CCN(C(=O)C2(O)CC2)CC1 | 45% | 0.013 µM | 0.013 µM | 0.011 µM | 77 µM (≈ 30.9 µg/mL) | remaining at 1 h [6]: 1%; remaining at 1 h [7]: 0%; AUC [8]: 0.1 µM·h
3 | Cn1c(-c2ccc(C(=O)N3CCN(C(=O)C4(O)CC4)CC3)cc2)cc2ccccc21 | 83% | 0.033 µM | 0.025 µM | 0.07 µM | 0.3 µM (≈ 0.121 µg/mL) | –
4 | O=C(c1ccc(-c2nc3ccccc3o2)cc1)N1CCN(C(=O)C2(O)CC2)CC1 | 109% | 0.054 µM | 0.015 µM | 0.101 µM | 83 µM (≈ 32.5 µg/mL) | AUC [8]: 28.7 µM·h; microsomal CLint [9]: 7 µL/min/mg; microsomal CLint [10]: 7 µL/min/mg; MTD [11]: < 5 mg/kg
5 | O=C(c1ccc(-c2ccc3[nH]ccc3c2)cc1)N1CCN(C(=O)C2(O)CC2)CC1 | 55% | 0.016 µM | 0.004 µM | 0.018 µM | 60 µM (≈ 23.4 µg/mL) | –
6 | O=C(c1ccc(-c2nc3cc(Cl)ccc3o2)cc1)N1CCN(C(=O)C2(O)CC2)CC1 | 85% | 0.069 µM | 0.049 µM | 0.136 µM | 6 µM (≈ 2.56 µg/mL) | –
7 | O=C(c1ccc(-c2ccccc2)cc1)N1CCN(C(=O)C2(O)CC2)CC1 | 95% | 0.35 µM | – | – | – | –
8 | O=C(c1ccc(-c2ccccc2)cc1)N1CCN(C(=O)[C@@H]2CCCO2)CC1 | 65% | ≥ 50 µM | – | – | – | –
9 | O=C(c1ccc(-c2nc3ccc(Cl)cc3o2)cc1)N1CCN(C(=O)C2(O)CC2)CC1 | 92% | 0.097 µM | 0.029 µM | 0.104 µM | 7 µM (≈ 2.98 µg/mL) | –
10 | O=C(c1ccc(-c2ccc3ccccc3n2)cc1)N1CCN(C(=O)C2(O)CC2)CC1 | 79% | 0.032 µM | 0.002 µM | 0.101 µM | 71 µM (≈ 28.5 µg/mL) | –
11 | Cn1ccc2cc(-c3ccc(C(=O)N4CCN(C(=O)C5(O)CC5)CC4)cc3)ccc21 | 81% | 0.012 µM | – | 0.019 µM | 3 µM (≈ 1.21 µg/mL) | –
12 | O=C(c1ccc(-c2nc3ccc(F)cc3o2)cc1)N1CCN(C(=O)C2(O)CC2)CC1 | 100% | 0.213 µM | 0.047 µM | 0.09 µM | 39 µM (≈ 16 µg/mL) | IC50 (MV4-11 [12]): 0.026 µM; Tmax [13]: 2 h; Cmax [14]: 8.4 µM; AUC(0-t) at 8 h [15]: 46 µM·h; bioavailability [16]: 95%; Tmax [17]: 3 h; Cmax [18]: 33 µM; AUC(0-t) at 24 h [19]: 440 µM·h; bioavailability [20]: 84%; inhibition (Mus musculus): Dose-dependent effect; inhibition in vivo at 25 mg/kg (MV4-11 [21]): 32%; inhibition in vivo at 50 mg/kg (MV4-11 [22]): 50%; remaining at 1 h [6]: 97%; remaining at 1 h [7]: 83%; AUC [8]: 46 µM·h; Activity [5]: Non-Toxic
13 | O=C(c1ccc(-c2ccccc2)cc1)N1CCN(C(=O)C2(O)CCC2)CC1 | 85% | 1.8 µM | – | – | – | –

The next lines start with results.

Row | remaining at 0.5 h [1] | IC50 (Fatty acid synthase [2]) | IC50 (PC-3) | IC50 (Fatty acid synthase [3]) | solubility kinetic [4] | Structure (SMILES) | also measured
14 | 88% | 0.032 µM | 0.017 µM | 0.011 µM | 95 µM (≈ 38.7 µg/mL) | O=C(c1ccc(-c2ccc3scnc3c2)cc1)N1CCN(C(=O)C2(O)CC2)CC1 | –
15 | 93% | 0.192 µM | 0.052 µM | 0.061 µM | 30 µM (≈ 12.3 µg/mL) | O=C(c1ccc(-c2nc3cc(F)ccc3o2)cc1)N1CCN(C(=O)C2(O)CC2)CC1 | Activity [5]: Toxic
16 | 99% | 35 µM | – | – | – | CC(C)(O)C(=O)N1CCN(C(=O)c2ccc(-c3ccccc3)cc2)CC1 | –
17 | 100% | 1.1 µM | – | – | – | O=C(c1ccc(-c2ccccc2)cc1)N1CCN(C(=O)[C@H]2CCCO2)CC1 | –
18 | – | 3.1 µM | – | – | – | COc1ccc(-c2ccc(C(=O)N3CCN(C(=O)C4(O)CC4)CC3)cc2)c(Cl)c1 | –
19 | 60% | 0.142 µM | 0.142 µM | 0.257 µM | 92 µM (≈ 36 µg/mL) | O=C(c1ccc(-c2ccc3ocnc3c2)cc1)N1CCN(C(=O)C2(O)CC2)CC1 | –
20 | – | > 50 µM | – | – | – | O=C(c1ccc(-c2ccccc2)cc1)N1CCN(C(=O)C2CCCC2)CC1 | –
21 | 69% | 0.31 µM | – | 4.96 µM | 67 µM (≈ 27 µg/mL) | O=C(c1ccc(-c2ccc(F)cc2Cl)cc1)N1CCN(C(=O)C2(O)CC2)CC1 | –
22 | 84% | 0.057 µM | 0.214 µM | 0.067 µM | 18 µM (≈ 7.33 µg/mL) | O=C(c1ccc(-c2nc3ccccc3s2)cc1)N1CCN(C(=O)C2(O)CC2)CC1 | –
23 | 89% | > 5 µM | – | > 125 µM | 95 µM (≈ 38.2 µg/mL) | O=C(c1ccc(-c2cnc3cccnc3c2)cc1)N1CCN(C(=O)C2(O)CC2)CC1 | –
24 | 86% | 0.01 µM | – | 0.012 µM | 82 µM (≈ 32.9 µg/mL) | O=C(c1ccc(-c2cnc3ccccc3c2)cc1)N1CCN(C(=O)C2(O)CC2)CC1 | –
25 | 66% | 0.11 µM | 0.138 µM | 0.158 µM | 43 µM (≈ 17.3 µg/mL) | O=C(c1ccc(-c2cc(Cl)ccc2F)cc1)N1CCN(C(=O)C2(O)CC2)CC1 | –
26 | 89% | 0.026 µM | 0.012 µM | – | 79 µM (≈ 32 µg/mL) | Cn1ncc2ccc(-c3ccc(C(=O)N4CCN(C(=O)C5(O)CC5)CC4)cc3)cc21 | remaining at 1 h [6]: 77%; remaining at 1 h [7]: 75%; AUC [8]: 9.8 µM·h
27 | – | > 50 µM | – | – | – | O=C(c1ccc(-c2ccccc2)cc1)N1CCN(C(=O)C2(O)CCCC2)CC1 | –
28 | – | 1.14 µM | – | – | – | O=C(c1ccc(-c2ccccc2)cc1)N1CCN(C(=O)C2CCCO2)CC1 (racemic) | IC50 [23]: 1.8 µM; IC50 [24]: > 50 µM; IC50 [25]: > 50 µM; IC50 [26]: > 50 µM
